Compound activity from PubChem.
ATG4B inh – ATG4B protease inhibitors, primary screen, biochemical, fluorescence, uHTS | 0.51% of 340,000 active | AID 504462, 2011 | ATG4B cleavage of LC3-PLA2, NBD-HPC fluorescence, 1 h | Cysteine protease ATG4B (Homo sapiens), Q9Y4P1 | inhibition, % at 8.33 µM; in the data active means inhibition above about 40%
SENP1 FRET inh – human SENP1 catalytic domain inhibitors, primary screen, biochemical, FRET, uHTS. 0.21% of 360,000 active. recombinant SENP1 catalytic domain, CyPet-SUMO1-YPet FRET cleavage. Sentrin-specific protease 1 (Homo sapiens), Q9P0U3. inhibition, % at 10 µM. AID 624204, 2012;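 active means inhibition at least 30% at 10 µM, raw YFP signal under a set limit, fluorescence ratio 0.5 to 1.5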;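 further: 0% = enzyme with DMSO and 100% = no enzyme wells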
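System: Recombinant human SENP1 catalytic domain, His6-tagged | Incubation: Enzyme reaction for 50 min at room temperature, dark | Medium: Tris pH 8 with BME, BSA, NP40 and catalase | Also added: 25 nM SUMO1 FRET substrate | Compound: 10 µM single point, 0.5% DMSO | Measured by: FRET fluorescence in CFP and YFP emission channels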
NadD inh – inhibitors of S. aureus NadD, primary screen, biochemical, colorimetric, uHTS; Nicotinate-nucleotide adenylyltransferase NadD (Staphylococcus aureus N315); purified NadD enzyme, colorimetric absorbance read-out; inhibition, % at 20 µM; 0.78% of 360,000 active; in the data active means inhibition above about 26%
UCH37 inh – inhibitors of human UCH37 deubiquitinase, primary screen, biochemical, Ub-AMC cleavage, fluorescence; purified proteasome/UCH37; Ubiquitin carboxyl-terminal hydrolase isozyme L5 (Homo sapiens), Q9Y5K5; AID 588478, 2011; 0.33% of 330,000 active; inhibition, % (test concentration not listed);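 active means mean inhibition over replicate wells above about 20%, limit read from the data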;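 further: 0% = compound-free wells with enzyme and 100% = wells lacking proteasome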
Target sequence (Q9Y5K5 whole entry, looked up): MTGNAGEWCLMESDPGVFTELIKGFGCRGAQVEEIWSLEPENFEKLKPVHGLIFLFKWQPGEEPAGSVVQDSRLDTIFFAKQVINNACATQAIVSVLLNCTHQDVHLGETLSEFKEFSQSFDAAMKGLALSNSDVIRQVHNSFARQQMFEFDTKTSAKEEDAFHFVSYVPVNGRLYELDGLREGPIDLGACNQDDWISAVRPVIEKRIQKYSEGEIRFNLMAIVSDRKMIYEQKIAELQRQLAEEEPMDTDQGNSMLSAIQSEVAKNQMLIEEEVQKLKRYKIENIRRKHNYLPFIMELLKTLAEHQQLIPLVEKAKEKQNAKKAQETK
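Test system – human UCH37 enzyme supplied as purified proteasome complex · Incubation – 30 min preincubation with enzyme, 25 min cleavage at room temperature · Detection – AMC fluorescence from Ub-AMC cleavage, excitation 355 nm, emission 460 nm · Benchmarks – no-proteasome wells (full inhibition) and compound-free wells (no inhibition)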
NR3A LBD binder – binders of NR3A ligand-binding domain, primary screen, biophysical, differential scanning fluorimetry, uHTS | Tm shift relative to glycine control, % at 25 µM | AID 1259313, 2017 | 2.5% of 340,000 active | NR3A LBD differential scanning fluorimetry, Tm shift; 0% = protein alone, 100% = glycine-bound protein | Glutamate receptor ionotropic, NMDA 3A (GRIN3A) ligand-binding domain;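 active means melting temperature shift of at least 10% of the positive control shift, at one fixed dose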
* = called active by the depositor; · = no result shown. Hits are enriched below; roughly 3.6% of the tested compounds scored in any of these assays.

SMILES | ATG4B inh | SENP1 FRET inh | NadD inh | UCH37 inh | NR3A LBD binder
COc1ccc(C(=O)NC(=S)Nc2ccc(S(=O)(=O)Nc3cc(OC)ncn3)cc2)cc1 | -9 | 1 | 4 | 3 | -19
CC(/C=C/c1cccc([N+](=O)[O-])c1)=NNC(=O)c1ccncc1 | · | · | · | 10 | ·
CCCCC(=O)OCC(=O)Nc1ccc(OC(F)F)cc1 | -4 | 1 | 3 | 6 | 13*
O=[N+]([O-])c1cc(S(=O)(=O)C(F)(F)F)ccc1N1CCN(c2ccccc2)CC1 | 7 | -1 | 2 | -1 | -3
O=C(NC(Cc1ccccc1)C(=O)O)OCc1ccccc1 (stereo not given) | 6 | 0 | -4 | 3 | 3
CN1C(=O)c2cccc3c(S(=O)(=O)NCCc4ccccc4)ccc1c23 | -1 | -22 | -15 | -114 | 16*
Cc1nonc1C(=O)NN=Cc1ccc([N+](=O)[O-])o1 | · | · | · | 13 | ·
Cc1ccc(C(=O)NC(=S)Nc2cccc3nsnc23)cc1 | -11 | -20 | -1 | -4 | 0
Cc1cccc(/C=N/NC(=O)c2ccc(NC(=O)c3cccc(Cl)c3)cc2)n1 | -7 | -31 | 3 | · | 15*
O=C(CSc1nc2nc(-c3cccs3)cc(C(F)(F)F)c2c(=O)[nH]1)Nc1c(F)c(F)c(F)c(F)c1F | 24 | -39 | 9 | -1 | 22*
O=C(Nc1ccccc1O)c1ccc(NS(=O)(=O)c2cccc3cccnc23)cc1 | -1 | 5 | 3 | · | 20*
COc1ccc(NC(=O)CSc2nnc(NC(=O)c3ccc(S(=O)(=O)N4CCOCC4)cc3)s2)cc1 | -4 | 0 | 6 | -18 | 31*
CCCCOc1ccc(-c2c(C(=O)Nc3ccccc3)c(C)[nH]c(=S)c2C#N)cc1 | 3 | -5 | 23 | 2 | -24
CC(=O)Nc1ccc(C=NNc2ccc(S(=O)(=O)Nc3ccccc3C(=O)O)cc2[N+](=O)[O-])cc1 | 11 | 1 | 11 | 18 | 22*
CN(C)c1ccc(-c2nc3ccccn3c2N=Cc2ccc(Br)cc2)cc1 | · | · | · | 1 | ·
CN1CCN(S(=O)(=O)c2ccc(NC(=O)c3ccc(Br)o3)cc2)CC1 | -2 | 0 | -4 | 4 | -1
CCc1ccc(C=NNC(=O)c2cc(-c3ccncc3)nc3ccccc23)s1 | · | · | · | 8 | ·
CCOC(=O)c1ccc(N2C(=O)c3n[nH]c(-c4ccco4)c3C2c2cccc([N+](=O)[O-])c2)cc1 (stereo not given) | -14 | 1 | 29 | 2 | 24*
Oc1ccccc1-c1cc(-c2ccco2)[nH]n1 | -8 | -5 | 0 | 4 | -1
CC(=O)Nc1ccc(NC(=O)CSc2nnc(NC(=O)c3cccc(F)c3)s2)cc1 | 0 | 2 | -7 | 4 | 31*
CC(=O)Nc1ccc(NC(=O)CSc2ccc(-c3ccc(-n4ccnc4)cc3)nn2)cc1 | 5 | -4 | -2 | 4 | 17*
O=C(Nc1nccs1)c1ccc(NC(=O)c2ccco2)cc1 | 3 | 2 | 0 | 4 | 10*
COc1ccc(NC(=O)CCC(=O)c2ccc(C(C)C)cc2)cc1 | -3 | -1 | -5 | 2 | 2
O=C(CO)NN=Cc1ccc(Cl)cc1 | · | · | · | 4 | ·
O=C(O)c1ccc(NN=Cc2cc(Br)cs2)cc1 | · | · | · | 9 | ·
SMILES | ATG4B inh | SENP1 FRET inh | NadD inh | UCH37 inh | NR3A LBD binder
Cc1ccc(NC(=S)N/N=C/c2ccc(Cl)c([N+](=O)[O-])c2)cc1 | -2 | 1 | 21 | · | 22*
O=C(Cc1n[nH]c(=O)[nH]c1=O)NN=Cc1cccc(O)c1 | · | · | · | 0 | ·
Cc1ccc(CNC(=S)Nc2ccc(C)c([N+](=O)[O-])c2)cc1 | 8 | 1 | -7 | 2 | 11*
Cc1ccc(-c2nc(Nc3cccc(O)c3)c3ccccc3n2)cc1 | 4 | -3 | 4 | -65 | 42*
Cc1onc(-c2ccccc2)c1C(=O)NN=C/C(Br)=C/c1ccccc1 | · | · | · | -1 | ·
CC1CCCCN1C(=O)COC(=O)C1CCN(S(=O)(=O)c2ccc(Cl)c(C(F)(F)F)c2)CC1 (stereo not given) | -5 | 1 | -4 | 0 | 21*
CN1CCN(C(=S)Nc2ccc(Cl)c(Cl)c2)CC1 | 1 | -1 | -4 | 3 | 13*
COc1ccc(N=NC2=C(O)CC(C)(C)CC2=O)c(OC)c1 | -12 | 69* | -7 | 15 | 1
